Measured values as given in ChEMBL document CHEMBL4477160, “Methylbenzene-Containing Polyketides from a Streptomyces that Spontaneously Acquired Rifampicin Resistance: Structural Elucidation and Biosynthesis” (J Nat Prod, 2016).
The source made the active and inactive calls.

Legend:
[1] = tested on: Micrococcus luteus; experiment: Antimicrobial activity against Micrococcus luteus assessed as decrease in cell viability at 1.56 to 100 uM after 24 hrs; format: functional, organism-based
Summary of the method: (§1)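 Compounds in DMSO dispensed at a range of concentrations into 384-well plates. Each test strain was grown to OD620 ~0.5, diluted 2000-fold in LB medium and added to the wells. Plates were incubated 24 h at 37 °C. Viability was read as absorbance at 620 nm.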

[2] = tested on: Jurkat; experiment: Cytotoxicity against human Jurkat cells assessed as decrease in cell viability at 0.01 to 100 uM after 72 hrs by WST-8 assay; format: functional, cell-based
[3] = tested on: Staphylococcus aureus; experiment: Antimicrobial activity against Staphylococcus aureus assessed as decrease in cell viability at 1.56 to 100 uM after 24 hrs; format: functional, organism-based; summary of the method: as §1
[4] = tested on: Escherichia coli; experiment: Antimicrobial activity against Escherichia coli assessed as decrease in cell viability at 1.56 to 100 uM after 24 hrs; format: functional, organism-based; summary of the method: as §1
[5] = tested on: Bacillus subtilis; experiment: Antimicrobial activity against Bacillus subtilis assessed as decrease in cell viability at 1.56 to 100 uM after 24 hrs; format: functional, organism-based; summary of the method: as §1
[6] = species: Homo sapiens; experiment: Cytotoxicity against human ACC-MESO1 cells assessed as decrease in cell viability at 0.01 to 100 uM after 72 hrs by WST-8 assay; format: functional, cell-based
[7] = tested on: SK-OV-3; experiment: Cytotoxicity against human SKOV3 cells assessed as decrease in cell viability at 0.01 to 100 uM after 72 hrs by WST-8 assay; format: functional, cell-based

Measured: Activity

Cc1ccccc1/C=C/CCC(=O)NC1=C(O)CCC1=O
inactive: all assays above

Cc1ccccc1/C=C/C=C/C=C/C=C/C(=O)NC1=C(O)CCC1=O
inactive: all assays above
